Data: ChEMBL document CHEMBL4052830, “Dual Nicotinic Acetylcholine Receptor α4β2 Antagonists/α7 Agonists: Synthesis, Docking Studies, and Pharmacological Evaluation of Tetrahydroisoquinolines and Tetrahydroisoquinolinium Salts” (J Med Chem, 2018)
Calls of active or inactive are those of the source. No cut-off for these calls is given here.

Assays:
[1] = molecular target: Neuronal acetylcholine receptor; alpha4/beta2 (Rattus norvegicus, UniProt P09483+P12390); assay: Displacement of [3H]epibatidine from rat alpha4beta2 nAChR expressed in HEK293 cell membranes after 4 hrs by scintillation counting method
Neuronal acetylcholine receptor; alpha4/beta2, sequence (P09483 whole entry): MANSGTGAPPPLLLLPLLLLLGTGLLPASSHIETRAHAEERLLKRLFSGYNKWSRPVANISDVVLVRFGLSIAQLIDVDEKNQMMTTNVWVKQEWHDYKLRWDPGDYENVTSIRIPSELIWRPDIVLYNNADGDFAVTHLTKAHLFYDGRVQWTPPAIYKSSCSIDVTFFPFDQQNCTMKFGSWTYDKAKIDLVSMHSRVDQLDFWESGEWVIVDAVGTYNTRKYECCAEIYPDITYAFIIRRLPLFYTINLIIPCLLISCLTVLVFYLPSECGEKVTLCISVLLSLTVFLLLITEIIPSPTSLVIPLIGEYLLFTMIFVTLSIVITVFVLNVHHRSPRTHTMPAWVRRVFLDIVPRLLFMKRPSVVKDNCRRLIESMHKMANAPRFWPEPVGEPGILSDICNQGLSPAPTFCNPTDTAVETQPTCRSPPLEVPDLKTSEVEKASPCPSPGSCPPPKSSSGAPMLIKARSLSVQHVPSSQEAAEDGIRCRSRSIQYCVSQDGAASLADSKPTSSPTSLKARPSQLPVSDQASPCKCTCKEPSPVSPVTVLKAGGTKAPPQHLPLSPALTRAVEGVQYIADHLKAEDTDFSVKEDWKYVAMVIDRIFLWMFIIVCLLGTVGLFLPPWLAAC
Neuronal acetylcholine receptor; alpha4/beta2, sequence (P12390 whole entry): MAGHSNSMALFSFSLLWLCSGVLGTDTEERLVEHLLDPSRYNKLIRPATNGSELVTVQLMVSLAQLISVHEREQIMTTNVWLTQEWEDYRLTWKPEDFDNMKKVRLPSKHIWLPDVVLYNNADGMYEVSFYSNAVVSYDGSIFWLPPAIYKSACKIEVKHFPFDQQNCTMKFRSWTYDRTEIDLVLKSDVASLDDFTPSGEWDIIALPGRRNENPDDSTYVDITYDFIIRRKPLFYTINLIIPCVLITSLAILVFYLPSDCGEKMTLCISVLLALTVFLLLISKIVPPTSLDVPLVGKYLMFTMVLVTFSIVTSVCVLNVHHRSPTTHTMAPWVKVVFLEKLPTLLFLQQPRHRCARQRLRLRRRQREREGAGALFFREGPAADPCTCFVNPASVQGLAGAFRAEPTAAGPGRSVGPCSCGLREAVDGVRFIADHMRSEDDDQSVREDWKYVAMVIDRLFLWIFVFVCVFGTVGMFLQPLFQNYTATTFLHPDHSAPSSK
Summary of the method: (§1)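 Membranes from HEK293 lines stably expressing α3β4, α4β4 or α4β2 nAChR, [3H]epibatidine competition binding. Ki came from concentration-inhibition curves. Means of 3–5 experiments in duplicate.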

[2] = molecular target: Neuronal acetylcholine receptor; alpha4/beta4 (Rattus norvegicus, UniProt P09483+P12392); assay: Displacement of [3H]epibatidine from rat alpha4beta4 nAChR expressed in HEK293 cell membranes after 4 hrs by scintillation counting method; summary of the method: as §1
Neuronal acetylcholine receptor; alpha4/beta4, sequence (P09483 whole entry): as the sequence (P09483 whole entry) above
Neuronal acetylcholine receptor; alpha4/beta4, sequence (P12392 whole entry): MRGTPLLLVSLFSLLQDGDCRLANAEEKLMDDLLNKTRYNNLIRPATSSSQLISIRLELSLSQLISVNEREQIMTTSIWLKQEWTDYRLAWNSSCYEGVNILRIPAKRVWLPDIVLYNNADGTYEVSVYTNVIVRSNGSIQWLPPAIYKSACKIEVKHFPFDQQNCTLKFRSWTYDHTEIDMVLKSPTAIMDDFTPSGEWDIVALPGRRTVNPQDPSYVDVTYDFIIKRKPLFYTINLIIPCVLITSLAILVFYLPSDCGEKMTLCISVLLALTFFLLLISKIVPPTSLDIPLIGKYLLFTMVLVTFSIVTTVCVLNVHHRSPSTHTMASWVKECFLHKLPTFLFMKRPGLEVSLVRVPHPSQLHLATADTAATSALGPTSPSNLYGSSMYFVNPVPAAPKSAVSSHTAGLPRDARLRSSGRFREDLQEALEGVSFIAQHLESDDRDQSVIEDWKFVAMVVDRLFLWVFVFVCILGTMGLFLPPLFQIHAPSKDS

[3] = molecular target: T1, Neuronal acetylcholine receptor; alpha3/beta4 (Rattus norvegicus, UniProt P04757+P12392); assay: Displacement of [3H]epibatidine from rat alpha3beta4 nAChR expressed in HEK293 cell membranes after 4 hrs by scintillation counting method; summary of the method: as §1
T1 sequence (P04757 whole entry): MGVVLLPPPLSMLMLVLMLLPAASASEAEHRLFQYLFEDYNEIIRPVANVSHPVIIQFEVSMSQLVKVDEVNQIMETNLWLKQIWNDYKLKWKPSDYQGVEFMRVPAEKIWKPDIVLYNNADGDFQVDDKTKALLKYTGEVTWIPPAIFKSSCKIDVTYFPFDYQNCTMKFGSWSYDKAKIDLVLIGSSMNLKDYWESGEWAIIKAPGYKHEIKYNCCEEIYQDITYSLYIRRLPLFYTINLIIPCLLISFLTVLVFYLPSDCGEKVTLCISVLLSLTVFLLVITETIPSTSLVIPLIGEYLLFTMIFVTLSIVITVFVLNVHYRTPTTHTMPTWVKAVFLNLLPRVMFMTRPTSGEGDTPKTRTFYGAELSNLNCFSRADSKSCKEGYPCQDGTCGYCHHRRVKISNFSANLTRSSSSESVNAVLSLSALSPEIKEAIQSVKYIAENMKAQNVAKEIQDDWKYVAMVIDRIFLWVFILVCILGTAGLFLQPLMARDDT
T1 sequence (P12392 whole entry): as the sequence (P12392 whole entry) above

[4] = molecular target: T1, Neuronal acetylcholine receptor; alpha3/beta4; assay: Antagonist activity at rat alpha3beta4 nAChR expressed in HEK293 cells assessed as inhibition of (S)-nicotine-induced […] response measured up to 90 secs by FMP assay; type: cell-based
Summary of the method: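 Rat α3β4 nAChR in stably expressing HEK293 cells, FLIPR Membrane Potential Blue assay. Antagonist mode against (S)-nicotine at EC70–EC90. IC50 derived from concentration-inhibition curves. Means of 3–5 experiments in duplicate.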

[5] = molecular target: Nicotinic acetylcholine receptor alpha-4/beta-2 (Mus musculus, UniProt Q8R493+Q9ERK7); assay: Antagonist activity at mouse alpha4beta2 nAChR expressed in HEK293 cells assessed as inhibition of (S)-nicotine-induced […] response measured up to 90 secs by FMP assay; type: cell-based
Nicotinic acetylcholine receptor alpha-4/beta-2, sequence (Q9ERK7 whole entry): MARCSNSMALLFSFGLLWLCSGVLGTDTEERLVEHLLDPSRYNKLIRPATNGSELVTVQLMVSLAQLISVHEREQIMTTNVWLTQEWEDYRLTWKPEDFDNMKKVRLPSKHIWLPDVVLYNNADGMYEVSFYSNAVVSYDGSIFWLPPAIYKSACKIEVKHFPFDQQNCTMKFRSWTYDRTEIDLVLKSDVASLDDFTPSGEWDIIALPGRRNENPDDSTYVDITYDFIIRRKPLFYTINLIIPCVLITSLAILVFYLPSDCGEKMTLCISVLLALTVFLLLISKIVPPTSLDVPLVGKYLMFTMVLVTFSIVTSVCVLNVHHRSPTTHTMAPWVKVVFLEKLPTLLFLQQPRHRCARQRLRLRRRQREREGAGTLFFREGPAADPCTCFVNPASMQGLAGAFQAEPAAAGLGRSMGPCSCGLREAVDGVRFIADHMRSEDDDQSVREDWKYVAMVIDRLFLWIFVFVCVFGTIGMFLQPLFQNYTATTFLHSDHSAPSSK
Nicotinic acetylcholine receptor alpha-4/beta-2, sequence (Q8R493 whole entry): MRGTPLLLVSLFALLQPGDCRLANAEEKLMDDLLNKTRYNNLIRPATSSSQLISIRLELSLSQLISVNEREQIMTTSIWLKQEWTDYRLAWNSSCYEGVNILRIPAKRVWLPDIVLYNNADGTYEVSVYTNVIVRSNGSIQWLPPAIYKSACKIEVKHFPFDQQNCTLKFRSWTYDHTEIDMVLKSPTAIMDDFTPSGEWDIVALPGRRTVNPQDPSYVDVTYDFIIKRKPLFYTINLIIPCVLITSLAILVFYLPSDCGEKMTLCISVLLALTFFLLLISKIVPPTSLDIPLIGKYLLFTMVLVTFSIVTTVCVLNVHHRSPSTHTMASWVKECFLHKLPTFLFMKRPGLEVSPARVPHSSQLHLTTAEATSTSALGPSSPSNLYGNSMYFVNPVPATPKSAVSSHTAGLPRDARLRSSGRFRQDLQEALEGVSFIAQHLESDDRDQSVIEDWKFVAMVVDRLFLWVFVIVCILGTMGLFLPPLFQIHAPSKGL
Summary of the method: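 Mouse α4β2 nAChR in stably expressing HEK293T cells, FLIPR Membrane Potential Blue assay. IC50 came from concentration-inhibition curves. Means of 3–5 experiments in duplicate.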

[6] = molecular target: T2, Neuronal acetylcholine receptor subunit alpha-7 (Homo sapiens, UniProt P36544); assay: Antagonist activity at human alpha7 nAChR expressed in HEK293 cells co-expressing Ric-3/NACHO assessed as inhibition of ACh-induced calcium mobilization measured up to 90 secs in presence of PNU-120596 by FLIPR assay; type: cell-based
T2 sequence (P36544 whole entry): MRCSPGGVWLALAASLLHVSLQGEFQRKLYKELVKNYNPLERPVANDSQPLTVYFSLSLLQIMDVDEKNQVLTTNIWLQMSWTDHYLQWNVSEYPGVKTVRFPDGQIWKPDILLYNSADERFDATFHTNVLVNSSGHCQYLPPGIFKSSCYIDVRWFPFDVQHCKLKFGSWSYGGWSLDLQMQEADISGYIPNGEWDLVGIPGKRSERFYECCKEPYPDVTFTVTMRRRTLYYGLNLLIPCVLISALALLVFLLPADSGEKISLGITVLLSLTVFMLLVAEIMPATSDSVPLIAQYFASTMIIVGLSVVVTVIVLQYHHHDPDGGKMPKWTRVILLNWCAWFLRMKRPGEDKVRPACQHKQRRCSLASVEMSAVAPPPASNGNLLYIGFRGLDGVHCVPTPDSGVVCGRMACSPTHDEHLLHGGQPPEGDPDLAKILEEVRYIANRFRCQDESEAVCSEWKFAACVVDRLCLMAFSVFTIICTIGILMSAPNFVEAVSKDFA
Summary of the method: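 Human α7 nAChR stably co-expressed with Ric-3/NACHO in HEK293 cells. Antagonist mode in the Ca2+/Fluo-4 assay: test ligand inhibits acetylcholine at EC70–EC90, with 3 μM PNU-120596 in the buffer. IC50 came from concentration-inhibition curves. Means of 3–5 experiments run in duplicate.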

[7] = molecular target: T2, Neuronal acetylcholine receptor subunit alpha-7; assay: Agonist activity at human alpha7 nAChR expressed in HEK293 cells co-expressing Ric-3/NACHO assessed as induction of calcium mobilization measured up to 90 secs in presence of PNU-120596 by FLIPR assay; type: cell-based
Summary of the method: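 Human α7 nAChR stably co-expressed with Ric-3 and NACHO in HEK293 cells, Ca2+/Fluo-4 fluorescence assay. Assay buffer held 3 μM PNU-120596 (α7 PAM) to slow desensitization. Agonist concentration-response curves gave EC50 and Rmax. Means of 3–5 experiments run in duplicate.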

[8] = molecular target: T2, Neuronal acetylcholine receptor subunit alpha-7; assay: Agonist activity at human alpha7 nAChR expressed in HEK293 cells co-expressing Ric-3/NACHO assessed as induction of calcium mobilization at 30 uM measured up to 90 secs in presence of PNU-120596 by FLIPR assay; type: cell-based

Row | Structure (SMILES) | Ki [1] | Ki [2] | Ki [3] | IC50 [4] | IC50 [5] | IC50 [6] | EC50 [7] | Activity [8]
1 | COc1ccc(CC2c3cc(OC)c(OC)cc3CCN2C)cc1OC (stereo unspecified) [LAUDANOSINE] | 100 µM | > 100 µM | > 100 µM | > 100 µM | > 100 µM | > 100 µM | > 100 µM | –
2 | CN1CCc2cc3c(cc2C1)OCO3 | 17 µM | – | – | – | – | > 100 µM | > 100 µM | –
3 | COc1ccc2c(c1)CC[N+]1(C)CCCC21 (stereo unspecified) | 3.6 µM | 12 µM | 25 µM | 100 µM | 30 µM | – | 5.2 µM | –
4 | CCC[N+]1(C)CCc2cc(OC)c(OC)cc2C1 (stereo unspecified) | 14 µM | 300 µM | 300 µM | > 300 µM | 30 µM | > 100 µM | > 100 µM | –
5 | COc1ccc2c(c1)CCN1CCCC21 (stereo unspecified) | 25 µM | 100 µM | > 100 µM | > 100 µM | 100 µM | > 100 µM | > 100 µM | –
6 | COc1cc2c(cc1O)CN(C)CC2 | – | – | 100 µM | 100 µM | – | > 100 µM | > 100 µM | –
7 | CC[N+]1(C)CCc2cc(OC)c(OC)cc2C1 (stereo unspecified) | 9.7 µM | > 300 µM | > 300 µM | > 300 µM | 11 µM | – | – | Active
8 | COc1ccc2c(c1)CCN(C)C2 | 2.6 µM | 25 µM | 100 µM | > 100 µM | 6.2 µM | > 100 µM | > 100 µM | –
9 | COc1ccc2c(c1)CC[N+](C)(C)C2 | 0.68 µM | 1.5 µM | 9.3 µM | > 100 µM | 1.4 µM | – | 4.4 µM | –
10 | C[N+]12CCCC1c1ccccc1CC2 (stereo unspecified) | 17 µM | 25 µM | 50 µM | > 100 µM | 50 µM | – | 2.2 µM | –
11 | COc1cc2c(cc1OCc1ccccc1)CN(C)CC2 | 15 µM | 300 µM | 300 µM | > 300 µM | 23 µM | 30 µM | – | –
12 | c1c2c(cc3c1OCO3)C1CCCN1CC2 (stereo unspecified) | 0.5 µM | 9.3 µM | > 100 µM | – | 2.3 µM | – | – | Active
13 | COc1cc2c(cc1OC)C1CCCN1CC2 (stereo unspecified) | 4.6 µM | – | 100 µM | – | 30 µM | > 100 µM | > 100 µM | –
14 | c1ccc2c(c1)CCN1CCCC21 (stereo unspecified) | 8.5 µM | 100 µM | 100 µM | > 100 µM | 15 µM | 100 µM | – | –
15 | COc1cc2c(cc1OC)C[N+](C)(C)CC2 | 0.63 µM | 50 µM | 100 µM | > 300 µM | 11 µM | – | 9 µM | –
16 | COc1cc2c(cc1OC)[C@@H]1CCCN1CC2 | > 100 µM | > 100 µM | > 100 µM | > 100 µM | > 100 µM | > 100 µM | > 100 µM | –
17 | COc1cc2c(cc1OC)CN(C)CC2 | – | – | – | – | – | > 100 µM | > 100 µM | –
18 | C=CC[N+]1(C)CCc2cc(OC)c(OC)cc2C1 (stereo unspecified) | 30 µM | 300 µM | > 300 µM | > 300 µM | 30 µM | > 100 µM | > 100 µM | –
19 | COc1cc2c(cc1OCc1ccccc1)C1CCCN1CC2 (stereo unspecified) | 50 µM | 300 µM | 300 µM | > 100 µM | 50 µM | 11 µM | – | –
20 | COc1ccc2c(c1)C1CCC[N+]1(C)CC2 (stereo unspecified) | 0.23 µM | 0.92 µM | 9.3 µM | 50 µM | 1.8 µM | – | 1.2 µM | –
21 | COc1cc2c(cc1OC)[C@@H]1CCC[N+]1(C)CC2 (stereo partly specified) | 25 µM | 7.5 µM | 25 µM | > 100 µM | > 100 µM | – | 6.5 µM | –
22 | COc1cc2c(cc1OC)[C@H]1CCC[N+]1(C)CC2 (stereo partly specified) | 2.4 µM | 25 µM | 25 µM | > 100 µM | 7.2 µM | – | 5.1 µM | –
23 | COc1cc2c(cc1O)C[N+](C)(C)CC2 | 0.4 µM | 8.9 µM | 25 µM | > 100 µM | 1.2 µM | – | 0.99 µM | –
24 | COc1cc2c(cc1OC)C1CCC[N+]1(C)CC2 (stereo unspecified) | 2.4 µM | 30 µM | 50 µM | 100 µM | 30 µM | – | 7.5 µM | –
25 | COc1cc2c(cc1OC)[C@H]1CCCN1CC2 | 2.5 µM | 100 µM | 100 µM | > 100 µM | 16 µM | > 100 µM | > 100 µM | –
26 | C[N+]12CCC[C@H]1c1cc3c(cc1CC2)OCO3 (stereo partly specified) | 25 µM | 25 µM | 25 µM | > 100 µM | > 100 µM | – | 5.4 µM | –
27 | COC1CC=C2CCN3CCC4=C(CC(=O)OC4)[C@]23C1 (stereo partly specified) | 0.65 µM | 25 µM | 100 µM | 100 µM | 0.6 µM | 100 µM | – | –
28 | COc1cc2c(cc1OCc1ccccc1)CCN(C)C2 | 2.9 µM | 300 µM | 300 µM | 100 µM | 24 µM | 30 µM | – | –
29 | COc1cc2c(cc1OC)C[N+](C)(Cc1ccccc1)CC2 (stereo unspecified) | 30 µM | > 300 µM | 300 µM | > 300 µM | 30 µM | 2 µM | – | –
30 | COc1cc2c(cc1OCc1ccccc1)CCN1CCCC21 (stereo unspecified) | 6.3 µM | 300 µM | 100 µM | 100 µM | 30 µM | 5.7 µM | – | –
